Results taken from ChEMBL document CHEMBL5678817, “FTBMT, a Novel and Selective GPR52 Agonist, Demonstrates Antipsychotic-Like and Procognitive Effects in Rodents, Revealing a Potential Therapeutic Agent for Schizophrenia” (J Pharmacol Exp Ther, 2017).
Calls of active or inactive are those of the source. No cut-off for these calls is given here.

Legend:
Homo sapiens [1] = organism: Homo sapiens; assay: Inhibition of NA+/K+ ATPase (unknown origin) at 10 uM relative to control
Method in brief: (§1)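 Enzyme activity assays from the same 98-target biochemical panel. Single test concentration of 10 µM. Read-out is % inhibition of enzyme activity relative to control; negative percentages indicate activation of the enzyme.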

[2] = target: Glucocorticoid receptor (Homo sapiens) (UniProt P04150); assay: Inhibition of Glucocorticoid receptor (unknown origin) at 10 uM relative to control
Method in brief: (§2)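 Part of a 98-target external biochemical selectivity panel that used radioligand/receptor binding-type assays. Compound tested once at 10 µM. Results are reported as % inhibition versus control; negative values mean stimulation of receptor activity.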

Homo sapiens [3] = organism: Homo sapiens; assay: Inhibition of strychnine-Glycine receptor (unknown origin) at 10 uM relative to control
Method in brief: (§3)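 Binding and enzyme panel run by an outside contractor against receptors, ion channels and enzymes. Each assay used a single 10 μM test concentration, and results are expressed as percent inhibition. A negative value means stimulation of receptor activity or activation of enzyme activity.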

[4] = target: D(1A) dopamine receptor (Homo sapiens) (UniProt P21728); assay: Inhibition of Dopamine D1 receptor (unknown origin) at 10 uM relative to control
Method in brief: (§4)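 Single-point screen at 10 μM across receptor, ion channel and enzyme binding or activity assays. Expressed as percent inhibition versus control; negative values denote stimulation.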

[5] = target: 5-hydroxytryptamine receptor 4 (Homo sapiens) (UniProt Q13639); assay: Inhibition of Serotonin 5-HT4 receptor (unknown origin) at 10 uM relative to control; method in brief: as §2
[6] = target: Glutamate [NMDA] receptor (Homo sapiens) (UniProt Q05586+Q12879+Q13224+O15399+O60391+Q14957+Q8TCU5); assay: Inhibition of Glutamate NMDA receptor (unknown origin) at 10 uM relative to control; format: protein-complex assay; method in brief: as §2
[7] = target: cAMP and cAMP-inhibited cGMP 3',5'-cyclic phosphodiesterase 10A (Homo sapiens) (UniProt Q9Y233); assay: Inhibition of PDE10A1 (unknown origin) at 10 uM relative to control; method in brief: as §1
[8] = target: Serotonin 3 (5-HT3) receptor (Homo sapiens) (UniProt P46098+A5X5Y0+O95264+Q70Z44+Q8WXA8); assay: Inhibition of Serotonin 5-HT3 receptor (unknown origin) at 10 uM relative to control; format: protein-complex assay; method in brief: as §2
[9] = target: Alpha-2B adrenergic receptor (Homo sapiens) (UniProt P18089); assay: Inhibition of Adrenergic alpha2B receptor (unknown origin) at 10 uM relative to control; method in brief: as §4
[10] = target: Beta-2 adrenergic receptor (Homo sapiens) (UniProt P07550); assay: Inhibition of Adrenergic beta2 receptor (unknown origin) at 10 uM relative to control; method in brief: as §4
[11] = target: B2 bradykinin receptor (Homo sapiens) (UniProt P30411); assay: Inhibition of Bradykinin B2 receptor (unknown origin) at 10 uM relative to control; method in brief: as §4
[12] = target: Interstitial collagenase (Homo sapiens) (UniProt P03956); assay: Inhibition of MMP1 (unknown origin) at 10 uM relative to control; method in brief: as §1
[13] = target: Histamine H2 receptor (Homo sapiens) (UniProt P25021); assay: Inhibition of Histamine H2 receptor (unknown origin) at 10 uM relative to control; method in brief: as §2
Mus musculus [14] = assay: Antipsychotic activity in GPR52 knockout ICR mouse assessed as inhibition of MK-801-induced hyperactivity at 30 mg/kg, po pretreated with compound for 1 hr followed by MK-801 addition and measured after 90 mins; format: functional, organism-based; conditions: time 150.0 min
[15] = target: Cholinesterase (Homo sapiens) (UniProt P06276); assay: Inhibition of Choline esterase (unknown origin) at 10 uM relative to control
Method in brief: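 Enzyme assay run by an outside lab as part of a 98-target screen of receptors, ion channels and enzymes. Single test concentration of 10 μM; read-out is percent inhibition of enzyme activity versus control, with negative values meaning activation.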

Mus musculus [16] = assay: Antipsychotic activity in methamphetamine-induced hyperactivity in ICR mouse assessed as minimum effective dose administered orally; format: functional; conditions: route po, read-out: MED
Mus musculus [17] = assay: Antipsychotic activity in C57BL/6N mouse assessed as increase in c-fos positive cells in frontal cortex at 30 mg/kg, po measured for 2 hrs by immunohistochemistry analysis; format: functional, organism-based
Homo sapiens [18] = organism: Homo sapiens; assay: Inhibition of EGF receptor (unknown origin) at 10 uM relative to control; method in brief: as §1
Homo sapiens [19] = organism: Homo sapiens; assay: Inhibition of Imidazoline I2 receptor (unknown origin) at 10 uM relative to control; method in brief: as §2
Mus musculus [20] = assay: Antipsychotic activity in C57BL/6N mouse assessed as increase in c-fos positive cells in entorhinal cortex at 30 mg/kg, po measured for 2 hrs by immunohistochemistry analysis; format: functional, organism-based
[21] = target: Cholecystokinin receptor type A (Homo sapiens) (UniProt P32238); assay: Inhibition of CCK1 receptor (unknown origin) at 10 uM relative to control; method in brief: as §4
Homo sapiens [22] = organism: Homo sapiens; assay: Inhibition of Sigma receptor (unknown origin) at 10 uM relative to control; method in brief: as §2
[23] = target: Nitric oxide synthase, inducible (Homo sapiens) (UniProt P35228); assay: Inhibition of iNOS (unknown origin) at 10 uM relative to control; method in brief: as §3
[24] = target: Neuromedin-K receptor (Homo sapiens) (UniProt P29371); assay: Inhibition of Tachykinin NK3 receptor (unknown origin) at 10 uM relative to control; method in brief: as §3
[25] = target: Thromboxane A2 receptor (Homo sapiens) (UniProt P21731); assay: Inhibition of Thromboxane A2 receptor (unknown origin) at 10 uM relative to control; method in brief: as §3
[26] = target: Phosphodiesterase 4 (Homo sapiens) (UniProt P27815+Q08499+Q07343+Q08493); assay: Inhibition of PDE4 (unknown origin) at 10 uM relative to control; format: protein assay; method in brief: as §1
[27] = target: Serotonin 2 (5-HT2) receptor (Homo sapiens) (UniProt P41595+P28223+P28335); assay: Inhibition of Serotonin 5-HT2 receptor (unknown origin) at 10 uM relative to control; format: protein assay; method in brief: as §2
[28] = target: D(4) dopamine receptor (Homo sapiens) (UniProt P21917); assay: Inhibition of Dopamine D4 receptor (unknown origin) at 10 uM relative to control; method in brief: as §2
[29] = target: Collagenase 3 (Homo sapiens) (UniProt P45452); assay: Inhibition of MMP13 (unknown origin) at 10 uM relative to control; method in brief: as §1
[30] = target: T1, G protein-coupled receptor 52 (Rattus norvegicus) (UniProt A0A8I5ZQK1); assay: Agonist activity at GPR52 in rat Striatal neuron assessed as increase in CREB phosphorylation […] by Alphascreen assay; format: cell-based; conditions: filed as agonist
[31] = target: Gastrin/cholecystokinin type B receptor (Homo sapiens) (UniProt P32239); assay: Inhibition of CCK2 receptor (unknown origin) at 10 uM relative to control; method in brief: as §4
[32] = target: Adenosine receptor A1 (Homo sapiens) (UniProt P30542); assay: Inhibition of Adenosine A1 receptor (unknown origin) at 10 uM relative to control; method in brief: as §4
[33] = target: T1, G protein-coupled receptor 52 (Rattus norvegicus); assay: Agonist activity at GPR52 in rat Striatal neuron assessed as increase in c-fos mRNA expression by RT-PCR analysis; format: cell-based; conditions: filed as agonist
Method in brief: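 Rat primary striatal neurons (E18–19), used at DIV 13–16. Treated in HBSS with 5 mM HEPES pH 7.5 and 0.5% fatty-acid-free BSA for 15 or 60 min at 37 °C. Cells were homogenized in RLT buffer and IEG mRNA was quantified by qPCR using absolute or ΔΔCt relative quantification.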

T1 sequence (A0A8I5ZQK1 as listed by the source): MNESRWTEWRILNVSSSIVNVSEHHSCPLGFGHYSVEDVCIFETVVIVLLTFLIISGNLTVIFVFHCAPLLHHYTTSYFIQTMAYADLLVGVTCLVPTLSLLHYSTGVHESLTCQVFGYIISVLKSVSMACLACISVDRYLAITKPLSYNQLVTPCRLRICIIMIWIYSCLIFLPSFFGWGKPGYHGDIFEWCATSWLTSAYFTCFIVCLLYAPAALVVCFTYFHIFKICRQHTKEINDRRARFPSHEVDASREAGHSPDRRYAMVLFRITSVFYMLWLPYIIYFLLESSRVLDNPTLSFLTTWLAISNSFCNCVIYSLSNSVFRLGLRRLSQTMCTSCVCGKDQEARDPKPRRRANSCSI
Chain of Interstitial collagenase (Homo sapiens) (P03956 whole entry): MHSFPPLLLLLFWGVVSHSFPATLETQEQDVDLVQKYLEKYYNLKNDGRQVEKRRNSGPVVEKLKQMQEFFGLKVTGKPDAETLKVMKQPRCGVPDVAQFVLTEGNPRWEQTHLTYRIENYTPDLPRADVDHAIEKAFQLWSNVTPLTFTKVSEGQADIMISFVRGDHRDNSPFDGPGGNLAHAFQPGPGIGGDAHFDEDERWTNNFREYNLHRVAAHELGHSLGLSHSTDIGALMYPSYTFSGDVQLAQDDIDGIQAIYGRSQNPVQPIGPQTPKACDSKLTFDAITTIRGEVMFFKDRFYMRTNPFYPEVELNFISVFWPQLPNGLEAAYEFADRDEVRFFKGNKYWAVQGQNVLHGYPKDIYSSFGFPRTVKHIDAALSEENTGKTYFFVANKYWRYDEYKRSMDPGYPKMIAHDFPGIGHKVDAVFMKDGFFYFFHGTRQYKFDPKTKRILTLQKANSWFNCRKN
Chain of Adenosine receptor A1 (Homo sapiens) (P30542 whole entry): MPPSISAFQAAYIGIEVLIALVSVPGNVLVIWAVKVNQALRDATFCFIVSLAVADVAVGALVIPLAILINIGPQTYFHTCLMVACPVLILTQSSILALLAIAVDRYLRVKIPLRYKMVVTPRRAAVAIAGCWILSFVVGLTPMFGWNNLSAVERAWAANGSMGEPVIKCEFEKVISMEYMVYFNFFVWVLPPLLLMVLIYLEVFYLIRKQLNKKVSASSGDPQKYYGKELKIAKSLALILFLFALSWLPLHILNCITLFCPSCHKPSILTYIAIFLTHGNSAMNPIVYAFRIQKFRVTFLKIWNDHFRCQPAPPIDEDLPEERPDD
Chain of Beta-2 adrenergic receptor (Homo sapiens) (P07550 whole entry, looked up): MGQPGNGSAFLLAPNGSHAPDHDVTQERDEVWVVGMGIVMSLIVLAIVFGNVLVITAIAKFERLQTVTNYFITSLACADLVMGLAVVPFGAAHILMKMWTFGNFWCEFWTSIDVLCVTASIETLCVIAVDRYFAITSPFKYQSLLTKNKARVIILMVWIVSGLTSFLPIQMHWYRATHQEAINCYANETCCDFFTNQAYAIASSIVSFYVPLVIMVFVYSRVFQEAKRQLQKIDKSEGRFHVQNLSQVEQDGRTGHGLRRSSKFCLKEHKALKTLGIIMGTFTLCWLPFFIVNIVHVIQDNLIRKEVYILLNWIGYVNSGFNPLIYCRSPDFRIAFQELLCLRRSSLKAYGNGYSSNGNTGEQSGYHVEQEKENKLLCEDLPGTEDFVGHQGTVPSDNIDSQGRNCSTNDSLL
Chain of Neuromedin-K receptor (Homo sapiens) (P29371 whole entry): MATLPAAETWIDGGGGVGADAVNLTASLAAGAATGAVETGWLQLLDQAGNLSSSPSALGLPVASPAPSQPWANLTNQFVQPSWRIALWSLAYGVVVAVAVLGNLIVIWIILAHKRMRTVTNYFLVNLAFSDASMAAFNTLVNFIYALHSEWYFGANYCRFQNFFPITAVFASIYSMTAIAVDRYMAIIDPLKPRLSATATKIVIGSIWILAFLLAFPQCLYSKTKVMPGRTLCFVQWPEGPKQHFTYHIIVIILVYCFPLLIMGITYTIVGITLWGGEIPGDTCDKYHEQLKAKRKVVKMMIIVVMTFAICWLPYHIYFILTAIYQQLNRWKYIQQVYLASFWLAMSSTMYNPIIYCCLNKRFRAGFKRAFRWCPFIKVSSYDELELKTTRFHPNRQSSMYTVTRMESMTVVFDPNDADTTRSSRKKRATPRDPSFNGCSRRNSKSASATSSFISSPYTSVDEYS
Chain of D(4) dopamine receptor (Homo sapiens) (P21917 whole entry): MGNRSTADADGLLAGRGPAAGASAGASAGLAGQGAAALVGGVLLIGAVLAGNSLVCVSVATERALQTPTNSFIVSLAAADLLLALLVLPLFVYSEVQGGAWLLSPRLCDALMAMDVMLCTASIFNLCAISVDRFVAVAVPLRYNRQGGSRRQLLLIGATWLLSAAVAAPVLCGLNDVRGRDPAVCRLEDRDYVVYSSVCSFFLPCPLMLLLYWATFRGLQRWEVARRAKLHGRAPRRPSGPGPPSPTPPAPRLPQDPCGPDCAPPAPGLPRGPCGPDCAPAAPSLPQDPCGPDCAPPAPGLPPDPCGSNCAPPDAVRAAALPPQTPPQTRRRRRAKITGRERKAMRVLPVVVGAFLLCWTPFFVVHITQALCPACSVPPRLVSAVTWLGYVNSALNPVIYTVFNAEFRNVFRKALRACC
Chain of Glucocorticoid receptor (Homo sapiens) (P04150 whole entry): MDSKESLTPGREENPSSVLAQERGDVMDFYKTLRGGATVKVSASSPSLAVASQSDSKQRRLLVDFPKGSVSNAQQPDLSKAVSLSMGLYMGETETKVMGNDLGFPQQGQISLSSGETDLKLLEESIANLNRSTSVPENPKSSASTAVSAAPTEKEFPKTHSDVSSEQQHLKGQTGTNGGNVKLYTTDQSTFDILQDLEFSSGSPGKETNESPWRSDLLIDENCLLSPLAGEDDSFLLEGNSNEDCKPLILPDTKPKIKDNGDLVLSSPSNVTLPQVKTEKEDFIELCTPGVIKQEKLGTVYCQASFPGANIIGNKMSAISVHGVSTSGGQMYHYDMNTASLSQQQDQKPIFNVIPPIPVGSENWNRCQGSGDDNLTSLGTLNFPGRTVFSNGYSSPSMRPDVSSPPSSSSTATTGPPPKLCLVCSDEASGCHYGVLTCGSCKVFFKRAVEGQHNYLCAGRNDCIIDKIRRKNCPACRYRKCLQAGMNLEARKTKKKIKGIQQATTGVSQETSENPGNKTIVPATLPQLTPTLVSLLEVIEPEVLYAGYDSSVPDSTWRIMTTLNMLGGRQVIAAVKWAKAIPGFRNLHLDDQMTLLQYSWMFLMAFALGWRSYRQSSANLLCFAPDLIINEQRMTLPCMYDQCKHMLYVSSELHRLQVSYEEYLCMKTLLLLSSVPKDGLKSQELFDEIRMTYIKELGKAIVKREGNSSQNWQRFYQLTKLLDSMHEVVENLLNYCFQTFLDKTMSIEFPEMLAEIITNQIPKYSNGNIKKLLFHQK
Chain of Gastrin/cholecystokinin type B receptor (Homo sapiens) (P32239 whole entry): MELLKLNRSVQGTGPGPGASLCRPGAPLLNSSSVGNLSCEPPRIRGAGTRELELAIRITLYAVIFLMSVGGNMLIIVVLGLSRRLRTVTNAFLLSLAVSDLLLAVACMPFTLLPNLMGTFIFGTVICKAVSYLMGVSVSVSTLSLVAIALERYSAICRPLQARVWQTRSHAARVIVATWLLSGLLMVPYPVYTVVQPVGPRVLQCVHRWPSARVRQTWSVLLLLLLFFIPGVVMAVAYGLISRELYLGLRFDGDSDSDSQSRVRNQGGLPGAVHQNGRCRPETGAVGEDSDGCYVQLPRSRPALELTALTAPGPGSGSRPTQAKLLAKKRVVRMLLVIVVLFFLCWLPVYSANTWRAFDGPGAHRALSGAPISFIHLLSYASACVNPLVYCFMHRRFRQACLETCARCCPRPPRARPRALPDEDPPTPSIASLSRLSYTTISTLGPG
Chain of Thromboxane A2 receptor (Homo sapiens) (P21731 whole entry): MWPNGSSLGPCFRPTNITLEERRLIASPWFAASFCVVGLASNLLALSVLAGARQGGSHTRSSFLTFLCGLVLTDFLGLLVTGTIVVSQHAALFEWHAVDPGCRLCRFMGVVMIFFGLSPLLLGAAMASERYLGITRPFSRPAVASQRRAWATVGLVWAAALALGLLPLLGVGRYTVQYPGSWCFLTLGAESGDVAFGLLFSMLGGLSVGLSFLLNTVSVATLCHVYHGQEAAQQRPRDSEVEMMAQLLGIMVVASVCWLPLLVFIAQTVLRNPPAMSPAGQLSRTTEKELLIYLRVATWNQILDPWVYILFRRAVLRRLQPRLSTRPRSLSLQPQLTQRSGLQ
Chain of Cholinesterase (Homo sapiens) (P06276 whole entry): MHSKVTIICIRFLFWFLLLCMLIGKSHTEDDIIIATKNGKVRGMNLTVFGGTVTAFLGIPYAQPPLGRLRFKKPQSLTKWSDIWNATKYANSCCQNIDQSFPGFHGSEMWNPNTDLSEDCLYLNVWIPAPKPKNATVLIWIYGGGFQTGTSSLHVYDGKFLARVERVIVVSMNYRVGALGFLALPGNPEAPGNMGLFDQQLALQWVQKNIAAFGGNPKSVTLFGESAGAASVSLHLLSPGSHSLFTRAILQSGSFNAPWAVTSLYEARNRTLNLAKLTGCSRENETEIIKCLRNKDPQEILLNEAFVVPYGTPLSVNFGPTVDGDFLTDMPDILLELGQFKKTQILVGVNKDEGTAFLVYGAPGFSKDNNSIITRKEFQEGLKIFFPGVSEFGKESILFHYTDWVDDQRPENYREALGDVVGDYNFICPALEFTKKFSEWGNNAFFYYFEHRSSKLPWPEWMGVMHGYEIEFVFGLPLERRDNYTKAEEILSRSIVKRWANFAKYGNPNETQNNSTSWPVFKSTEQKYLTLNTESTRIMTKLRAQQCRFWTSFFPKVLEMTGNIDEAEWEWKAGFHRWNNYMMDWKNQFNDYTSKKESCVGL

In the case of Cc1cc(-n2nc(Cc3cc(F)cc(C(F)(F)F)c3)nc2C)ccc1C(N)=O [TP-024], the inhibition (Homo sapiens [1]) is reported as -2%, the inhibition [2] is reported as 12% and the inhibition (Homo sapiens [3]) is reported as -4%. For the same molecule, the inhibition [4] was 7%, the inhibition [5] was 4% and the inhibition [6] was -7%. For the same molecule, the inhibition [7] was 0%, the inhibition [8] was 10% and the inhibition [9] was 5%. It also gave an inhibition [10] of -5%, an inhibition [11] of 16% and an inhibition [12] of -3%. The inhibition [13] was 2%, the Activity (Mus musculus [14]) was “inactive” and the inhibition [15] was 18%. For the same molecule, the minimal effective dose (Mus musculus [16]) was 10 mg/kg, the Activity (Mus musculus [17]) was “Active” and the inhibition (Homo sapiens [18]) was -1%. The inhibition (Homo sapiens [19]) was 6%, the Activity (Mus musculus [20]) was “Active” and the inhibition [21] was 6%. The inhibition (Homo sapiens [22]) was 28%, the inhibition [23] was 7% and the inhibition [24] was 20%. For the same molecule, the inhibition [25] was -6%, the inhibition [26] was 6% and the inhibition [27] was 14%. The inhibition [28] was 3%, the inhibition [29] was 1% and the Activity [30] was “Active”. For the same molecule, the inhibition [31] was 0%, the inhibition [32] was 33% and the Activity [33] was “Active”.
